# Experimental data gathered from unrelated publications.
# Protocols differ between the studies behind these lines.
# Target: Vascular endothelial growth factor receptor 1 (FLT1, Homo sapiens, UniProt P17948)
SMILES,read-out,mode,technique,concentration,measurement,value
Nc1ncnc2occ(-c3ccc(NC(=O)Nc4cc(C(F)(F)F)ccc4F)cc3)c12,cell-free assay,,,20 µM,remaining signal,0.55%
CCN(CC)CCNC(=O)c1c(C)[nH]c(/C=C2\C(=O)Nc3ccc(F)cc32)c1C,enzyme activity,inhibitor,,0.3 µM,inhibition,99%
CCOc1cc(-c2nncn2C)ccc1Nc1ncc2cc(C)nc(NCC(C)(C)C)c2n1,enzyme activity,inhibitor,FRET,1 µM,inhibition,< 15%
O=C(Nc1cnn(-c2csc(C(=O)NC3COC3)c2)c1)Nc1c(F)cccc1Cl,enzyme activity,inhibitor,,5 µM,remaining activity,86.1%
C[C@@H](c1cccc(C#N)c1)n1cc(Cl)cc(C(N)=O)c1=N,cell-free assay,,competition with immobilised ligand,1 µM,remaining binding,100%
Cc1cnc(NC2CCOCC2)nc1-n1cnc(C(=O)NC(CN)c2cc(F)cc(Cl)c2)c1 (stereo not drawn),enzyme activity,inhibitor,radiometric,1 µM,remaining activity,92%
Cc1nccc(COC(=O)N2C[C@@H]3[C@@H](CNC(=O)c4ccc5[nH]nnc5c4)[C@@H]3C2)n1,cell-free assay,,competition with immobilised ligand,1 µM,remaining binding,100%
CN(c1ncccc1CNc1nc(Nc2ccc3c(c2)CC(=O)N3)ncc1C(F)(F)F)S(C)(=O)=O,enzyme activity,inhibitor,,1 µM,inhibition,80%
COc1cc(Cl)c(C(=O)N[C@@H](CN[C@H]2CC[C@@H](N)CC2)Cc2ccc(C#N)cc2)cc1-c1ccc(CN[C@H](C)c2ccc(C)cc2)o1,enzyme activity,inhibitor,,1 µM,remaining activity,102%
Cc1ccc(C(=O)Nc2ccc(CN3CCN(C)CC3)c(C(F)(F)F)c2)cc1C#Cc1cnc2cccnn12,cell-free assay,,,23.5 nM,remaining signal,33%
CNCc1ccc(-c2cc(-c3nc(-c4ccc(S(=O)(=O)C(C)C)cc4)cnc3N)on2)cc1,enzyme activity,inhibitor,,0.4 µM,inhibition,50%
CCN(CC)c1ccc(C2=NNC(=O)CC2C)cc1[N+](=O)[O-] (stereo not drawn),enzyme activity,inhibitor,,10 µM,remaining activity,104%
COc1cc2ncnc(Nc3ccc(Oc4ccccc4)cc3C)c2cc1OC,enzyme activity,inhibitor,,1 µM,inhibition,-2%
Cc1cc(NC(=O)c2cccc3cc(-c4cccc5[nH]nc(N)c45)ccc23)ccc1F,enzyme activity,inhibitor,,0.1 µM,activity vs control,2%
Cc1cc(-n2nc(Cc3cc(F)cc(C(F)(F)F)c3)nc2C)ccc1C(N)=O,cell-free assay,,competition with immobilised ligand,1 µM,remaining binding,100%
Nc1nc(NC2CCCCC2)sc1C(=O)c1ccccc1,enzyme activity,inhibitor,,10 µM,remaining activity,57%
N#CC1(c2ccccn2)CCN(Cc2cc(C(=O)N3CCCC3)c(=O)n3ccccc23)CC1,cell-free assay,,competition with immobilised ligand,1 µM,remaining binding,100%
Cc1ccc(NC(=O)c2ccc(C)c(C(F)(F)F)c2)cc1C#Cc1nn(C2CCC(O)CC2)c2ncnc(N)c12 (stereo not drawn),cell-free assay,,,10 µM,remaining signal,3%
CC/C(=N\NC(=O)NCc1cccc(O)c1)c1ccc(O)c(C)c1O,enzyme activity,inhibitor,,0.1 µM,inhibition,2.5%
CS(=O)(=O)NCC[C@H](NC(=O)c1cncc2c1cnn2-c1ccc(F)cc1)c1ccnc(S(C)(=O)=O)c1,cell-free assay,,competition with immobilised ligand,1 µM,remaining binding,90%
COc1cc(Nc2cnc(C#N)c(O[C@H](C)CN(C)C)n2)ncc1-c1cnn(C)c1,enzyme activity,inhibitor,radiometric,10 µM,remaining activity,31%
CNC(=O)c1cc(Oc2ccc(NC(=O)Nc3ccc(Cl)c(C(F)(F)F)c3)cc2)ccn1,cell-free assay,,,0.5 µM,remaining signal,50.5%
CC(C)CC(=O)N1CCc2nc(-c3ccc(Br)cc3)nc(N(C)Cc3ccccc3)c2C1,cell-free assay,,competition with immobilised ligand,0.1 µM,remaining binding,100%
COc1cc(/C=C/C(=O)CC(=O)/C=C/c2ccc(O)c(OC)c2)ccc1O,enzyme activity,inhibitor,,1 µM,activity vs control,67%
C=CC(=O)Nc1cc(Nc2nccc(Nc3cc(Cl)c(F)cc3C(C)(C)O)n2)c(OC)cc1N1CC[C@@H](N(C)C)C1,enzyme activity,inhibitor,,1 µM,inhibition,0%
C[C@H](c1ccc(F)cc1)N(Cc1cccc(C(=O)O)c1)C(=O)c1cnc2ccccc2c1,cell-free assay,,competition with immobilised ligand,1 µM,remaining binding,100%
Cc1ccc(Nc2nccc(N(C)c3ccc4c(C)n(C)nc4c3)n2)cc1S(N)(=O)=O,enzyme activity,inhibitor,,0.3 µM,inhibition,100%
CO[C@@H](C)c1c(Nc2ccc([C@@H](N(C)C(=O)C3CCS(=O)(=O)CC3)C(F)(F)F)cc2)cnc2cc(Cl)nn12,cell-free assay,,competition with immobilised ligand,1 µM,remaining binding,85%
N#CCCc1ccc2c(c1)-c1[nH]c3ccc([N+](=O)[O-])cc3c1CC(=O)N2,cell-free assay,,,0.5 µM,remaining signal,99.7%
CC(C)(C)c1nc2c(s1)c1nc(N)ncc1c1ccc(NS(=O)(=O)c3c(F)cccc3F)c(F)c12,enzyme activity,inhibitor,radiometric,1 µM,remaining activity,111%
